Measurements published in ChEMBL document CHEMBL3994567, “Design and synthesis of selective, small molecule inhibitors of coactivator-associated arginine methyltransferase 1 (CARM1)” (Medchemcomm, 2016).
pIC50: −log10 of the molar value. The source made the active and inactive calls. The calls are words filed in the database; no cut-off is given here.

Legend:
[1] = target: T1, Histone-arginine methyltransferase CARM1 (Homo sapiens, UniProt Q86X55); test: Inhibition of CARM1 (unknown origin)
T1 sequence (Q86X55 whole entry): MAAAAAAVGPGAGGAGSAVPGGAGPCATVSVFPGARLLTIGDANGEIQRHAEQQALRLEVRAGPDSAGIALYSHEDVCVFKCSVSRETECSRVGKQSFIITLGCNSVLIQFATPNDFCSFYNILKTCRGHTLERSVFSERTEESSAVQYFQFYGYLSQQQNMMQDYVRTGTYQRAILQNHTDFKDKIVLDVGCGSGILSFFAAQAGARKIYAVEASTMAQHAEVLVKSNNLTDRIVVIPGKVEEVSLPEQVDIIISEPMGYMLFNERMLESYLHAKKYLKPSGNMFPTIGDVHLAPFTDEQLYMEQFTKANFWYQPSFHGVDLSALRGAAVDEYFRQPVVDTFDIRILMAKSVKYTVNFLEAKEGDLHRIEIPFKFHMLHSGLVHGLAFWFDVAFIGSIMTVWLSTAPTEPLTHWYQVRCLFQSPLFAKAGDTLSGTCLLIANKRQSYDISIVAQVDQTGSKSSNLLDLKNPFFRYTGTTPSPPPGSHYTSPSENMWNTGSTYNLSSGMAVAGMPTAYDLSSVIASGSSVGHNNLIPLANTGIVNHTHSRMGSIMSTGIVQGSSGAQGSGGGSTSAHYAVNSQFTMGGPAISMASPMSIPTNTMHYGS
Outline: (§1)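 Radiometric methyltransfer assay. Enzyme transfers a tritiated methyl from ³H-SAM onto a biotin-labelled peptide substrate, with unlabelled SAM added when needed. The methylated peptide is captured in FlashPlate wells and counted by scintillation. IC50 comes from titrating compound under balanced conditions, with both peptide substrate and SAM at their Km concentrations.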

[2] = target: Protein arginine N-methyltransferase 5 (Homo sapiens, UniProt O14744); test: Inhibition of PRMT5 (unknown origin); outline: as §1
Sequence of Protein arginine N-methyltransferase 5 (O14744 whole entry): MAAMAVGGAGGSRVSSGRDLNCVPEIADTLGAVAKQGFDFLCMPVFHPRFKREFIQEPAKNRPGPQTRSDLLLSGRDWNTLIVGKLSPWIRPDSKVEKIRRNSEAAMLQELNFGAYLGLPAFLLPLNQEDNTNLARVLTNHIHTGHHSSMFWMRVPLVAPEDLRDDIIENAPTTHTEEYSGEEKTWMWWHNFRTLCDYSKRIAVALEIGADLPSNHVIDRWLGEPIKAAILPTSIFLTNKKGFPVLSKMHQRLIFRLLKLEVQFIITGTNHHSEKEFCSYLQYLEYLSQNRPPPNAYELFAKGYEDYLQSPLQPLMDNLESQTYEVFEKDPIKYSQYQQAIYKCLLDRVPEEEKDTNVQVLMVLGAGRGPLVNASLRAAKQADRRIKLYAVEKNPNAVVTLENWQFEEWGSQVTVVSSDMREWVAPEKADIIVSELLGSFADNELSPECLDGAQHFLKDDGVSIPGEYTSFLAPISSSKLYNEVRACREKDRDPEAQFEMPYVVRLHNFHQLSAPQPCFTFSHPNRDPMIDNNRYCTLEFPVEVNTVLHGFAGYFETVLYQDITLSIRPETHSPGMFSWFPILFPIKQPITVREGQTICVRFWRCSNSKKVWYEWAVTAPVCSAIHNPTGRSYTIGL

[3] = target: T2, Histone-arginine methyltransferase CARM1 (Homo sapiens) (UniProt Q86X55); test: Noncompetitive inhibition of CARM1 (unknown origin) at varying levels of peptide substrate and cofactor 3H-SAM by scintillation proximity assay
T2 sequence (whole entry): T1 sequence (Q86X55 whole entry)

SMILES	pIC50 [1]	pIC50 [2]	inhibition [3]
CNCCN1CCC(NCc2cccc(-c3ccccc3)c2)CC1	6.48		
CNCCN1CCC(NCc2cccc(Br)c2)CC1	7.03	< 4.30	Active
CNCCN1CCC(NCc2cccc(Cl)c2)CC1	6.80		
CNCCN1CCC(NCc2cccc(F)c2)CC1	6.65		
CNCCN1CC(OCc2cccc(OC(F)(F)F)c2)C1	6.84		
CNCCN1CC(NCc2cccc(OC(F)(F)F)c2)C1	7.05		
CNCCN1CCC(NCc2ccccc2)CC1	6.33	< 4.30	
CNCCN1CC(NCc2cccc(C(F)(F)F)c2)C1	7.03		
CNCCN1CC(NCc2cccc(F)c2)C1	6.89		
CNCCN1CCC(NCc2cccc(C(F)(F)F)c2)CC1	6.52		
CNCCN1CC(NCc2cccc(Br)c2)C1	7.17		
CNCCN1CCC(NCc2cccc(OC(F)(F)F)c2)CC1	6.47		
CNCCN1CC(NCc2cccc(Cl)c2)C1	7.30		
